Assay type in all cases: functional, cell-based
One assay concerns PC-3. The assay is described as follows: Antiproliferative activity against human PC3 cells after 3 days by WST-1 assay. The following applies: PC-3, 72 h. The procedure, abridged:
(§1)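 Cells from ATCC; PC-3 and LNCaP grown in RPMI-1640 and DU145 in EMEM, each with 10% FBS and 1% penicillin/streptomycin, 37 °C, 5% CO2. Seeded 3,200 cells/well and exposed for 3 days to at least five doses, with DMSO as vehicle control. WST-1 reagent added for 3 h at 37 °C, absorbance read at 430 nm. IC50 taken from a linear inhibition plot; mean ± SD of three independent experiments.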
Background: Tetrazolium assays rely on reduction of a dye to a coloured formazan, in cell work by metabolically active cells.

The next assay relates to DU-145. The assay is described as follows: Antiproliferative activity against human DU145 cells after 3 days by WST-1 assay. The settings on record: DU-145, 72 h. The procedure, abridged:
as §1

The test system of a further assay is LNCaP. The experiment in a line: Antiproliferative activity against human LNCAP cells after 3 days by WST-1 assay. The following applies: 72 h. The essentials: as §1

With `CCN(CC)CCCOc1c(-c2cc(OC)c(OC)c(OC)c2)oc2ccccc2c1=O`, the concentration for half-maximal inhibition (IC50) (as a rule, the midpoint of a concentration-inhibition curve) in the assay on PC-3 is 13.6 µM; in the assay on DU-145, over 50 µM; in the assay on LNCaP, 37.6 µM.

`CCCCCCOc1c(-c2cc(OC)c(OC)c(OC)c2)oc2ccccc2c1=O`: the IC50 is 29.2 µM with PC-3, over 50 µM in the assay with DU-145 and 19.6 µM in the assay on LNCaP.

Consider `CCCCN(CCCC)CCCCOc1c(-c2cc(OC)c(OC)c(OC)c2)oc2ccccc2c1=O`, for which the 50% inhibitory concentration (IC50) is 5.3 µM in the assay with PC-3, 15.3 µM in the assay on DU-145 and 7.8 µM in the assay with LNCaP.

With `CCCCN(CCCC)CCCCCOc1c(-c2cc(OC)c(OC)c(OC)c2)oc2ccccc2c1=O`, the figures for the concentration for half-maximal inhibition (IC50) in the assay on PC-3, in the assay on DU-145 and in the assay with LNCaP were 6.8 µM, over 50 µM and 7.8 µM, respectively.

In the case of `CCCN(CCC)CCCCCOc1c(-c2cc(OC)c(OC)c(OC)c2)oc2ccccc2c1=O`, the IC50 in the assay with PC-3 turned out to be 2.6 µM; in the assay on DU-145, 24.2 µM; with LNCaP it was 7.6 µM.

As to `COc1cc(-c2oc3ccccc3c(=O)c2OC(C)C)cc(OC)c1OC`, the half-inhibitory concentration (IC50) in the assay with PC-3 is 21.2 µM; in the assay with DU-145 it was over 50 µM; with LNCaP, 8.8 µM.

Turning to `CCCOc1c(-c2cc(OC)c(OC)c(OC)c2)oc2ccccc2c1=O`, the 50% inhibitory concentration (IC50) in the assay with PC-3 is 11.8 µM; with DU-145, 2.8 µM; in the assay on LNCaP it was 5.7 µM.

For `CCCC(C)Oc1c(-c2cc(OC)c(OC)c(OC)c2)oc2ccccc2c1=O` (stereo not given), the figures for the IC50 with PC-3, with DU-145 and in the assay with LNCaP were 49.3 µM, over 50 µM and 15.1 µM, respectively.

Turning to `CCCCOc1c(-c2cc(OC)c(OC)c(OC)c2)oc2ccccc2c1=O`, the figures for the concentration for half-maximal inhibition (IC50) in the assay with PC-3, in the assay on DU-145 and in the assay on LNCaP were 12.8 µM, over 50 µM and 8.9 µM, respectively.

Take `CCCCN(CCCC)CCCOc1c(-c2cc(OC)c(OC)c(OC)c2)oc2ccccc2c1=O`: the half-maximal inhibitory concentration (IC50) in the assay on PC-3 was found to be 7.1 µM; in the assay on DU-145 it was 15.7 µM; with LNCaP, 9 µM.

Take `O=c1c(O)c(-c2ccc(O)c(O)c2)oc2cc(O)ccc12` [FISETIN]: the figures for the IC50 in the assay with PC-3, with DU-145 and in the assay with LNCaP were over 50 µM, over 50 µM and 34.1 µM, respectively.

On to `CCCCCN(CCCCC)CCCCOc1c(-c2cc(OC)c(OC)c(OC)c2)oc2ccccc2c1=O`, for which the IC50 with PC-3 is 7.9 µM; with DU-145, 12.5 µM; in the assay with LNCaP it was 9.7 µM.

With `CCN(CC)CCCCCOc1c(-c2cc(OC)c(OC)c(OC)c2)oc2ccccc2c1=O`, the IC50 with PC-3 came to 6.6 µM; in the assay on DU-145 it was 33.4 µM; in the assay on LNCaP it was 10 µM.

With `COc1cc(-c2oc3ccccc3c(=O)c2OC)cc(OC)c1OC`, the concentration for half-maximal inhibition (IC50) with PC-3 was 19.1 µM; in the assay with DU-145, over 50 µM; in the assay with LNCaP, 24.7 µM.

For `CCCN(CCC)CCCOc1c(-c2cc(OC)c(OC)c(OC)c2)oc2ccccc2c1=O`, the IC50 with PC-3 is 16.8 µM; in the assay on DU-145 it was over 50 µM; in the assay with LNCaP, 17.9 µM.

As for `CCCCCCCOc1c(-c2cc(OC)c(OC)c(OC)c2)oc2ccccc2c1=O`, the IC50 with PC-3, in the assay on DU-145 and in the assay on LNCaP was over 50 µM in each case.

With `CCCN(CCC)CCCCOc1c(-c2cc(OC)c(OC)c(OC)c2)oc2ccccc2c1=O`, the IC50 stood at 11.6 µM in the assay on PC-3, 35.8 µM with DU-145 and 16.8 µM with LNCaP.

On to `CCC(C)Oc1c(-c2cc(OC)c(OC)c(OC)c2)oc2ccccc2c1=O` (stereo not given), for which the IC50 in the assay on PC-3 was 38.6 µM; in the assay with DU-145, over 50 µM; with LNCaP, 9.3 µM.

For the molecule `O=c1c(O)c(-c2ccc(O)c(O)c2)oc2cc(O)cc(O)c12` [QUERCETIN], the IC50 in the assay with PC-3 and with DU-145 was over 100 µM each time.

For the molecule `CCCCCN(CCCCC)CCCCCOc1c(-c2cc(OC)c(OC)c(OC)c2)oc2ccccc2c1=O`, the half-inhibitory concentration (IC50) is 9.6 µM in the assay with PC-3, 11.7 µM in the assay on DU-145 and 7.9 µM in the assay with LNCaP.

Turning to `CCN(CC)CCCCOc1c(-c2cc(OC)c(OC)c(OC)c2)oc2ccccc2c1=O`, the figures for the half-inhibitory concentration (IC50) with PC-3, in the assay with DU-145 and in the assay with LNCaP were 13.7 µM, 13.3 µM and 13.5 µM, respectively.

With `CCCCCOc1c(-c2cc(OC)c(OC)c(OC)c2)oc2ccccc2c1=O`, the IC50 in the assay with PC-3 is 22.2 µM; in the assay on DU-145, over 50 µM; in the assay with LNCaP, 15.4 µM.

(Values after ChEMBL document CHEMBL4043132, “3-O-Substituted-3',4',5'-trimethoxyflavonols: Synthesis and cell-based evaluation as anti-prostate cancer agents” (Bioorg Med Chem, 2017).)
